ERp5 block: inhibitors of ERp5-driven insulin aggregation, primary screen, biochemical, turbidity, absorbance 650 nm, single point | AID 651711, 2012 | 0.05% of 350,000 active | Protein disulfide-isomerase A6 (Homo sapiens), Q15084 | 90 min | inhibition, % at 9.99 µM;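 active = mean replicate inhibition above about 25%, with every replicate also reaching it, limit read from the data, passing the limit was not always enough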
FN deposit inh: inhibitors of fibronectin matrix deposition, primary screen, AH1F cells, Alexa488-fibronectin fluorescence, plate reader; AH1F fibroblasts, overnight; inhibition, % at 12.6 µM; 0.086% of 350,000 active;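 active = mean inhibition across replicates of 30% or more, regardless of how many single replicates reach that level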;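 note: positive control wells lacked labelled fibronectin entirely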
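Material – AH1F fibroblast monolayer, labelled fibronectin deposition · Reagent – labelled fibronectin 24 nM · Timing – 1 h adhesion, overnight exposure · Measured by – fluorescence at 485 nm excitation, 525 nm emission · Read-out – inhibition of fibronectin deposition signal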
PDI turbidity: inhibitors of human PDI, primary screen, biochemical, turbidity, single point, plate reader. Protein disulfide-isomerase (Homo sapiens), P07237. PDI insulin aggregation turbidity, A650, 90 min. inhibition, % at 10 µM. 0.052% of 350,000 active. AID 588391, 2011;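 active = mean inhibition across replicates of 30% or more, whatever share of single replicates reach that level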
Target sequence (P07237 whole entry, looked up): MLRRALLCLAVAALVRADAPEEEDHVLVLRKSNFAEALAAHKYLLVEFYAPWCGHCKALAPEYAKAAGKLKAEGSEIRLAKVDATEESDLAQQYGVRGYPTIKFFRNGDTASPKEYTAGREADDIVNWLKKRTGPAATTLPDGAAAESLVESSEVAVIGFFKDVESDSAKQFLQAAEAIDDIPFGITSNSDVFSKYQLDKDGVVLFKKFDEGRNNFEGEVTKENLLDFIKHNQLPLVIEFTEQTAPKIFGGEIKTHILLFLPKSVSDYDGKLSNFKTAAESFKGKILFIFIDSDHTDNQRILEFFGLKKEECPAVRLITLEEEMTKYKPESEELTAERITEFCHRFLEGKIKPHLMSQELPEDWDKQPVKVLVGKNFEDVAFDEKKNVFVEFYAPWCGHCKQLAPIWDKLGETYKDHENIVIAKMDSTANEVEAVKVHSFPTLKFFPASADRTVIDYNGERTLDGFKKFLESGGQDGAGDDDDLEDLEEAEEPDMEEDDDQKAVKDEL
HIV Env fusion: inhibitors of HIV-1 Env-driven cell-cell fusion, primary screen, HeLa-JRFL effector, CEM21 target cells, luciferase. inhibition, % at 12.3 µM. 1.1% of 360,000 active. AID 651610, 2012;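 active = mean replicate inhibition score of at least 50 and every replicate individually at or above 50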;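 note: 0% = plate neutral controls and 100% = maraviroc near 300 nM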
INS-1E GSIS act: GLuc luminescence reporter in INS-1E cells, primary screen for activators of glucose-dependent secretion of insulin. INS-1E GLuc reporter insulin secretion, 2-3 h. activation, % at 16.6 µM. 0.61% of 370,000 active. AID 743287, 2014;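 active = lowest replicate activation of at least 40%, so every replicate reaches that level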;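 note: 0% = median of neutral control wells and 100% = median of IBMX positive control wells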
An asterisk follows results filed as active; / = no result given; ! = not confirmed by another sample; [ ] = another dose, or the depositor's remark. An excerpt weighted towards active compounds, which were near 1.4% of everything screened.

SMILES | ERp5 block | FN deposit inh | PDI turbidity | HIV Env fusion | INS-1E GSIS act
O=C(Nc1ccccc1Cl)c1ccccc1CC(O)(c1ccccc1)c1ccccc1 | 2 | 0 | -8 | 93* | 5
O=C(Cc1c(Cl)cccc1Cl)Nc1ccncc1 | -1 | / | -4 | 24 | 13
C[C@H]1CN([C@@H](C)CO)C(=O)Cc2cc(NC(=O)Nc3ccc(F)cc3)ccc2O[C@@H]1CN(C)C(=O)Nc1ccc2c(c1)OCO2 | -9 | -4 | / | -8[16.7 µM] | 4
CC1=C(C(=O)N2CCOCC2)CC(CC(=O)NCCCN(C)C)C(=O)N1CCCN1CCCC1=O (stereo not given) | 8 | -9 | / | -7 | 41*
OC[C@@H]1[C@@H](c2ccc(C#Cc3cccnc3)cc2)[C@@H]2CN(Cc3ccccc3F)CCCCN12 | -3 | / | / | / | -13
COc1cccc(CC(=O)NNC(=O)CN(C)S(=O)(=O)c2ccc(C)cc2)c1 | 27* | -4 | 5 | / | 25
CCOc1ccc(C(=O)C(CN2CCOCC2)c2ccccc2)cc1 (stereo not given) | / | 20 | 5 | -73 | -9
COC(=O)C1(C(=O)OC)C[C@H](c2ccc(OC)cc2)N(Cc2ccccc2OC)[C@@H]1c1cccs1 | 1 | -7 | / | 92* | /
C[C@@H]1CN([C@H](C)CO)C(=O)c2cccc(NC(=O)Nc3ccccc3)c2O[C@@H]1CN(C)S(=O)(=O)c1ccc(Cl)cc1 | 0 | / | / | / | -12
C[C@H]1CCCCO[C@H](CN(C)C(=O)Nc2ccc(C(F)(F)F)cc2)[C@@H](C)CN([C@@H](C)CO)C(=O)c2cc(NC(=O)Nc3ccc4c(c3)OCO4)ccc2O1 | 2 | -3 | / | 72*[16.7 µM] | 16
O=C(N(Cc1ccccc1)c1ccccn1)C12CC3CC(CC(C3)C1)C2 | / | -2 | -1 | 122* | /
O=C(Cn1cnc2c(OCc3ccccc3)ncnc21)NCc1ccccn1 | 0 | -2 | 5 | 2 | 41*
C[C@H](NC(=O)C[C@@H]1CC[C@@H](NS(=O)(=O)c2cccc(F)c2)[C@H](CO)O1)c1ccccc1 | -3 | 2 | / | / | 2
COc1ccc(OCCC(=O)OCC(=O)Nc2cccc(S(=O)(=O)N3CCOCC3)c2)cc1 | 11 | 7 | 1 | -8 | -16
COc1ccc(C(=O)c2ccc(Br)cc2)cc1 | / | -1 | 1 | -7 | 84*
C[C@@H]1CCCCO[C@@H](CN(C)Cc2ccc(C(F)(F)F)cc2)[C@H](C)CN([C@H](C)CO)C(=O)c2cc(NC(=O)Nc3ccc(F)cc3)ccc2O1 | 0 | -6 | / | 60*[16.7 µM] | -14
C[C@H]1CN(C)C(=O)c2ccccc2O[C@@H]1CN(C)C | / | -5 | / | / | 2
COc1ccc(S(=O)(=O)N(C)C[C@@H]2Oc3cc(C4=CCCC4)ccc3S(=O)(=O)N([C@@H](C)CO)C[C@H]2C)cc1 | 4 | 2 | / | 32[16.7 µM] | -20
Cc1ccc([C@H]2N[C@]3(CCCN(Cc4ccc(Cl)cc4)C3=O)[C@H]3C(=O)N(C)C(=O)[C@@H]23)cc1 | 26* | 4 | -15 | / | /
OCC1OC(n2ccc3c2ncn2ncnc32)C(O)C1O (stereo not given) | -8 | 7 | 8 | 55* | -7
CCc1ccc(/C=C2\SC(=S)N(CCCC(=O)Nc3nccs3)C2=O)cc1 | / | -5 | -13 | -2 | 121*
O=C(CN1CCN(Cc2ccc(Cl)cc2)C1=O)NCCCN1CCOCC1 | 1 | 7 | 8 | 5 | /
C[C@@H]1CCCCO[C@@H](CN(C)C(=O)Nc2ccc(C(F)(F)F)cc2)[C@@H](C)CN([C@H](C)CO)C(=O)c2cc(NC(=O)Nc3ccccc3)ccc2O1 | / | -2 | / | / | 19
O=C(NCCOc1ccc(F)cc1)c1ccccc1SCc1ccccc1 | 2 | -8 | 2 | 28 | -25
C[C@H](CO)N1C[C@H](C)[C@H](CN(C)C(=O)C2CCCCC2)Oc2ncc(-c3cccc(C#N)c3)cc2C1=O | -4 | / | / | 8[16.7 µM] | 4
SMILES | ERp5 block | FN deposit inh | PDI turbidity | HIV Env fusion | INS-1E GSIS act
COc1ccc(OCc2n(CC(=O)OC3CC(C)CCC3C(C)C)c3ccccc3[n+]2C)cc1 (stereo not given) | -7 | 8 | 7 | 87* | 271*
O=C(NC1CCCC1)C1C(c2ccc(C(F)(F)F)cc2)=Nc2ccccc2N1C(=O)c1cccc(C(F)(F)F)c1 (stereo not given) | 4 | -6 | / | 27 | 0
COc1ccccc1CSc1nc2c(c(=O)n(C)c(=O)n2C)n1C | 3 | 4 | 6 | 26 | 41*
Cc1cccc(C)c1NC(=O)C1c2ccccc2Oc2ccccc21 | / | 4 | -22 | -10 | 51*
O=C(Nc1ccc(Cl)c(Cl)c1)N[C@@H]1CC[C@@H](CCn2cc(C3CCCCC3)nn2)O[C@@H]1CO | -4 | -1 | / | 67*![16.7 µM] | 16
CCCCCCn1c(O)c(/C=C2\C=NN=C2c2ccccc2)sc1=S | / | 4 | 4 | 15 | 164*
O=C(Nc1ccc(Cl)c(Cl)c1)N[C@@H]1CC[C@@H](CCn2cc(C3CCCCC3)nn2)O[C@H]1CO | 2 | 1 | / | -5[16.7 µM] | -43
C=CCN=C1NN=C(c2cc(C)n(CCOC)c2C)CS1 | 3 | 2 | -3 | 75* | -7
CCOC(=O)c1c(C)n(C)c2cc(Br)c(OC)cc12 | 1 | -3 | 3 | -6 | 32
CC(C)CNC(=O)c1ccccc1NC(=O)c1ccccc1N(C)S(=O)(=O)c1ccccc1 | -6 | -9 | 12 | 78* | -37
CC(C)NC(=O)N1[C@@H]2CN(C(=O)C3CCC3)c3ccccc3[C@@H]2[C@@H]1CO | 1 | -17 | / | / | -11
N#CC(Cc1cccc(CC(C#N)(c2ccccc2)c2ccccc2)c1)(c1ccccc1)c1ccccc1 | 6 | 2 | -6 | 57* | 2
CCN1C(=O)[C@H]2[C@H]3CN=C(SCc4ccc(Cl)cc4)N3[C@@](CC)(C(=O)OC)[C@H]2C1=O | 6 | -3 | 11 | 69* | -17
O=C(Nc1ccc(S(=O)(=O)N2CCOCC2)cc1)c1ccc(=O)[nH]c1 | -2 | 2 | / | -5 | 43*
Cc1ccc(N(C(=O)Cc2c[nH]c3ccccc23)C(C(=O)NC2CCCCC2)c2ccco2)cc1 (stereo not given) | / | -4 | 13 | 84* | /
